Data: ChEMBL document CHEMBL4330076, “Quinazolin-2,4-dione-Based Hydroxamic Acids as Selective Histone Deacetylase-6 Inhibitors for Treatment of Non-Small Cell Lung Cancer” (J Med Chem, 2019)

Columns and labels:
[1] = target: T1, Protein deacetylase HDAC6 (Homo sapiens, UniProt Q9UBN7); experiment: Competitive inhibition of human full-length recombinant HDAC6 expressed in baculovirus infected Sf9 insect cells using Boc-Lys (Ac)-AMC as substrate preincubated for 10 mins followed by substrate addition and measured after 30 mins by fluorescence assay
T1 sequence (Q9UBN7 whole entry): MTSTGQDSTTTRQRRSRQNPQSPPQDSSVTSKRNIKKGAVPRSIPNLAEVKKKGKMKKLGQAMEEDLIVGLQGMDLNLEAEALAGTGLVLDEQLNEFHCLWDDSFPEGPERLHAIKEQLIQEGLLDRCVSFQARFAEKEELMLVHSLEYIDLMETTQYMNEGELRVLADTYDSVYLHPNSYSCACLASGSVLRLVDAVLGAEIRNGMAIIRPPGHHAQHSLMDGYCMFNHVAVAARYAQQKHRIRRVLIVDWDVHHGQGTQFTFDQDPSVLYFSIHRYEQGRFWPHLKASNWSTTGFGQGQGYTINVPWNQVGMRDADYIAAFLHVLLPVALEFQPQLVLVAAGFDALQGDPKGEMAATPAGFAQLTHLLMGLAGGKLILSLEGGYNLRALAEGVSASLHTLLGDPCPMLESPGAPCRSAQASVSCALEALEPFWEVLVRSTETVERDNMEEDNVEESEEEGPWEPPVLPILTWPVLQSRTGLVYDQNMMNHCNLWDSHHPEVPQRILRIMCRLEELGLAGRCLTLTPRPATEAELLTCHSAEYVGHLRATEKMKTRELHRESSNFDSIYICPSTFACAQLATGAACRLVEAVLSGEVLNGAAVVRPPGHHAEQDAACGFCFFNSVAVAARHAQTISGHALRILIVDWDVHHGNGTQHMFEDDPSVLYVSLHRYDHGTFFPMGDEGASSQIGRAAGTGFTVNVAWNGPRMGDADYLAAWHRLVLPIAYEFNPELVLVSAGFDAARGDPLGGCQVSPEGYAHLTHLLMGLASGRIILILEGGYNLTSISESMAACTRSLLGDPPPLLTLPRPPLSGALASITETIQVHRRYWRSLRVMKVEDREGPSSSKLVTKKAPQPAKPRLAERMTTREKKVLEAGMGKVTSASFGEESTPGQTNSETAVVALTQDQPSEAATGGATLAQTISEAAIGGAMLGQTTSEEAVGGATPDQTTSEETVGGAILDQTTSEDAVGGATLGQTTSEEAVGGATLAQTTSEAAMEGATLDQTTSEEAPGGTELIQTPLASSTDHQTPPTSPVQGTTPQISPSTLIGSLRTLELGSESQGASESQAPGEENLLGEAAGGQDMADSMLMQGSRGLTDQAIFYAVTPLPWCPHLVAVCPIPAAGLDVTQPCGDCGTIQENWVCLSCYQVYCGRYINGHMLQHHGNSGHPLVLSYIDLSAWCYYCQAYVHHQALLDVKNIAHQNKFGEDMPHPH

[2] = test system: Lewis lung carcinoma cell line; experiment: Induction of apoptosis in mouse LL/2 cells assessed as viable cells at 4 uM after 24 hrs by Annexin V/propidium iodide staining-based flow cytometric analysis (reference value: 82.3%); assay type: functional
A549 [3] = experiment: Induction of apoptosis in human A549 cells assessed as viable cells at 4 uM after 24 hrs in presence of paclitaxel by Annexin V/propidium iodide staining-based flow cytometric analysis (reference value: 96.2%); assay type: functional
A549 [4] = experiment: Induction of apoptosis in human A549 cells assessed as early apoptotic cells at 4 uM after 24 hrs in presence of paclitaxel by Annexin V/propidium iodide staining-based flow cytometric analysis (reference value: 1.2%); assay type: functional
[5] = test system: Lewis lung carcinoma cell line; experiment: Induction of apoptosis in mouse LL/2 cells assessed as early apoptotic cells at 4 uM after 24 hrs by Annexin V/propidium iodide staining-based flow cytometric analysis (reference value: 1.8%); assay type: functional
A549 [6] = experiment: Induction of apoptosis in human A549 cells assessed as late apoptotic cells at 4 uM after 24 hrs in presence of paclitaxel by Annexin V/propidium iodide staining-based flow cytometric analysis (reference value: 1.6%); assay type: functional
A549 [7] = experiment: Induction of apoptosis in human A549 cells assessed as viable cells at 4 uM after 24 hrs by Annexin V/propidium iodide staining-based flow cytometric analysis (reference value: 96.2%); assay type: functional
[8] = test system: Lewis lung carcinoma cell line; experiment: Cytotoxicity against mouse LL/2 cells at 4 uM after 72 hrs by MTT assay relative to control; assay type: functional
Outline: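 Mouse LL/2 cells treated with inhibitor alone or combined with paclitaxel for 3 days. Viability measured by MTT assay relative to untreated control.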

Histone deacetylase 8 = target: T2, Histone deacetylase 8 (Homo sapiens, UniProt Q9BY41); experiment: Inhibition of human full-length recombinant HDAC8 expressed in baculovirus infected Sf9 insect cells using fluorogenic peptide RHKAcKAc as substrate after 2 hrs
T2 sequence (Q9BY41 whole entry): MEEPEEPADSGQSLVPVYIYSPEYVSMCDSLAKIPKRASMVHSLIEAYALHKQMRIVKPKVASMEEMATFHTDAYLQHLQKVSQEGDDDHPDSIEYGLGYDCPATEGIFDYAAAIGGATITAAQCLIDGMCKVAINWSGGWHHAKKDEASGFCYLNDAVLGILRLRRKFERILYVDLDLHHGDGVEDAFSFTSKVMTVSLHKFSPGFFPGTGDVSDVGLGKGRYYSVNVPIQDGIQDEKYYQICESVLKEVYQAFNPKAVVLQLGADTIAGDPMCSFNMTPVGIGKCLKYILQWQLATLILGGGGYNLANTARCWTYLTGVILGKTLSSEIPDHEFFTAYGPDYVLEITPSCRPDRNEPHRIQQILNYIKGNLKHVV

[9] = AUC (0 to 24 hrs) in C57BL/6 mouse plasma at 40 mg/kg, po administered via gavage by LC-MS/MS analysis; assay type: ADME, organism-based; parameters: time < 24 hr, dose 40 mg/kg, route oral; conditions: in vivo
[10] = test system: Lewis lung carcinoma cell line; experiment: Cytotoxicity against mouse LL/2 cells after 72 hrs by MTT assay; assay type: functional, cell-based
[11] = test system: Lewis lung carcinoma cell line; experiment: Antitumor activity against mouse LL/2 cells implanted in C57BL/6 mouse assessed as tumor growth inhibition at 20 mg/kg, po qd administered for 21 consecutive days co-administered with paclitaxel at 10 mg/kg, ip qd administered for 5 days relative to control; assay type: functional
[12] = test system: Lewis lung carcinoma cell line; experiment: Potentiation of paclitaxel-induced cytotoxicity in mouse LL/2 cells assessed as combination index up to 10 uM after 72 hrs by Chou-Talalay method; assay type: functional
[13] = Drug metabolism in C57BL/6 mouse liver assessed as hydroxylated metabolite formation at 40 mg/kg, po administered via gavage by LC-MS/MS analysis; assay type: ADME, organism-based; conditions: in vivo
[14] = test system: Lewis lung carcinoma cell line; experiment: Induction of apoptosis in mouse LL/2 cells assessed as necrotic cells at 4 uM after 24 hrs by Annexin V/propidium iodide staining-based flow cytometric analysis (reference value: 7.3%); assay type: functional
[15] = AUC (0 to 24 hrs) in C57BL/6 mouse kidney at 40 mg/kg, po administered via gavage by LC-MS/MS analysis; assay type: ADME, organism-based; parameters: time < 24 hr, dose 40 mg/kg, route oral; conditions: in vivo
[16] = test system: Lewis lung carcinoma cell line; experiment: Induction of apoptosis in mouse LL/2 cells assessed as late apoptotic cells at 4 uM after 24 hrs by Annexin V/propidium iodide staining-based flow cytometric analysis (reference value: 8.7%); assay type: functional
[17] = AUC (0 to 24 hrs) in C57BL/6 mouse liver at 40 mg/kg, po administered via gavage by LC-MS/MS analysis; assay type: ADME, organism-based; parameters: dose 40 mg/kg, time < 24 hr, route oral; conditions: in vivo

Ki [1]: 1.6 nM | IC50 (Histone deacetylase 8): 309 nM | AUC [9]: 71 ng·h/g | Drug metabolism [13]: Metabolite_Notdetected | AUC [15]: 1903 ng·h/g | AUC [17]: 6395 ng·h/g
Structure (SMILES): O=C(NO)c1ccc(Cn2c(=O)n(CCc3ccccc3)c(=O)c3ccccc32)cc1
Activity [2]: 85.8% | Activity (A549 [3]): 92.7% | Activity (A549 [4]): 5.4% | Activity [5]: 1.5% | Activity (A549 [6]): 1.3% | Activity (A549 [7]): 97.4% | Activity [8]: 10% | IC50 [10]: 7870 nM | TGI [11]: 67.5% | CI [12]: <1 | Activity [14]: 2.3% | Activity [16]: 10.4%
